# Experimental data: ChEMBL document CHEMBL1938274, “Discovery of potent and specific CXCR3 antagonists” (Bioorg Med Chem Lett, 2012)
# Experiments:
# PBL [1] = test: Toxicity in human PBL assessed as chromosomal aberrations at 7.81 to 1000 ug/mL; format: cell-based
# Procedure, shortened: (§1)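 Cultured human peripheral blood lymphocytes exposed at 7.81–1000 μg/mL, with and without S9 metabolic activation; chromosomal aberrations scored.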
# [2] = target: T1, C-X-C chemokine receptor type 3 (Homo sapiens, UniProt P49682); test: Displacement of [125I]-IP-10 from CXCR3 in presence of 100% human serum
# T1 sequence (P49682 whole entry): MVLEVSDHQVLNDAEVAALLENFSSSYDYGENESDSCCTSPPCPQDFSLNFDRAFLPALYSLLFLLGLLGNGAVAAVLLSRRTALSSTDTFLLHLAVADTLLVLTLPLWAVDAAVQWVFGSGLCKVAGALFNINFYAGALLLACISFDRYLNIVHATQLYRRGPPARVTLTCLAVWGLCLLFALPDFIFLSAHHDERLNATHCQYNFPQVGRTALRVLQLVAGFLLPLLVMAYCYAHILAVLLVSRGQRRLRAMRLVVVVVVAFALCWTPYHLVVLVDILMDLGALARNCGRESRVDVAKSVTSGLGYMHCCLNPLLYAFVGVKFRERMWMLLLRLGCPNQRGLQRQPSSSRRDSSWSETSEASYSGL
# PBL [3] = test: Toxicity in human PBL assessed as chromosomal aberrations at 7.81 to 1000 ug/mL in the presence of S9; format: cell-based; procedure, shortened: as §1
# [4] = target: T1, C-X-C chemokine receptor type 3; test: Displacement of [125I]-IP-10 from CXCR3
# [5] = Permeability of the compound at pH 5 to 7.4 by PAMPA; format: ADME; settings: read-out: permeability
# Procedure, shortened: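 PAMPA permeability measured across pH 5 to 7.4.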
# [6] = Mean residence time in mouse at 1 mg/kg, iv; format: ADME, organism-based; set-up: dose 1 mg/kg, route intravenous; settings: in vivo
# Procedure, shortened: (§2)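 Single intravenous dose in 10% N,N-dimethylacetamide, 10% ethanol, 30% propylene glycol, 50% water: 1 mg/kg mouse; 0.5 mg/kg rat, beagle dog, cynomolgus monkey. Plasma clearance also given as percent of hepatic blood flow.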
# [7] = Fraction unbound in Beagle dog plasma; format: ADME, cell-free, Canis lupus familiaris
# Mus musculus [8] = test: Hepatic blood flow in mouse at 1 mg/kg, iv; format: ADME, organism-based, Liver; set-up: dose 1 mg/kg, route intravenous; settings: in vivo; procedure, shortened: as §2
# [9] = Volume of distribution at steady state in Beagle dog at 0.5 mg/kg, iv; format: ADME, organism-based, Canis lupus familiaris; set-up: dose 0.5 mg/kg, route intravenous; settings: in vivo, read-out: Vdss; procedure, shortened: as §2
# Mus musculus [10] = test: Inhibition of bleomycin-induced leukocyte migration into lungs in C57BL/6 mouse lung injury model by measuring cell count in bronchoalveolar lavage fluid at 1 mg/kg, sc administered for 6 days; format: functional; settings: route subcutaneous
# Procedure, shortened: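 C57BL/6 mice given one intra-tracheal instillation of bleomycin, 1 mg/kg; compound delivered subcutaneously by osmotic mini-pump from challenge day for 6 days; cells counted in bronchoalveolar lavage on day six.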
# Canis familiaris = test: Hepatic blood flow in Beagle dog at 0.5 mg/kg, iv; format: ADME, organism-based, Canis lupus familiaris, Liver; set-up: dose 0.5 mg/kg, route intravenous; settings: in vivo; procedure, shortened: as §2
# Cynomolgus monkey = test: Hepatic blood flow in cynomolgus monkey at 0.5 mg/kg, iv; format: ADME, organism-based, Macaca fascicularis, Liver; set-up: dose 0.5 mg/kg, route intravenous; settings: in vivo; procedure, shortened: as §2
# [11] = Volume of distribution at steady state in mouse at 1 mg/kg, iv; format: ADME, organism-based; set-up: dose 1 mg/kg, route intravenous; settings: in vivo, read-out: Vdss; procedure, shortened: as §2
# [12] = target: T1, C-X-C chemokine receptor type 3; test: Receptor occupancy of CXCR3 in human whole blood assessed as inhibition of ITAC binding by fluorescence quenching based FACS analysis
# [13] = Apparent oral bioavailability in Beagle dog at 2 mg/kg; format: ADME, organism-based, Canis lupus familiaris; settings: in vivo, read-out: Fapp
# [14] = Fraction unbound in rat plasma; format: ADME, cell-free
# [15] = Fraction unbound in cynomolgus monkey plasma; format: ADME, cell-free, Macaca fascicularis
# [16] = Apparent oral bioavailability in cynomolgus monkey at 2 mg/kg; format: ADME, organism-based, Macaca fascicularis; settings: in vivo, read-out: Fapp
# Rattus norvegicus [17] = test: Clearance in rat at 0.5 mg/kg, iv; format: ADME, organism-based; set-up: dose 0.5 mg/kg, route intravenous; settings: in vivo; procedure, shortened: as §2
# [18] = Apparent oral bioavailability in rat at 2 mg/kg; format: ADME, organism-based; settings: in vivo, read-out: Fapp
# [19] = Half life in mouse at 1 mg/kg, iv; format: ADME, organism-based; set-up: dose 1 mg/kg, route intravenous; settings: in vivo; procedure, shortened: as §2
# Blood [20] = test: Drug level in C57BL/6 mouse blood at 1 mg/kg, sc after 1 hr; format: ADME, organism-based; set-up: dose 1 mg/kg, route subcutaneous; settings: in vivo
# Procedure, shortened: (§3)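 C57BL/6 mice given bleomycin intra-tracheally and dosed subcutaneously by osmotic mini-pump for 6 days; plasma collected to measure drug level, reported 1 h post dose.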
# [21] = Mean residence time in rat at 0.5 mg/kg, iv; format: ADME, organism-based; set-up: dose 0.5 mg/kg, route intravenous; settings: in vivo; procedure, shortened: as §2
# [22] = Half life in Beagle dog at 0.5 mg/kg, iv; format: ADME, organism-based, Canis lupus familiaris; set-up: dose 0.5 mg/kg, route intravenous; settings: in vivo; procedure, shortened: as §2
# Cytochrome P450 2D6 = Cytochrome P450 2D6 (Homo sapiens, UniProt P10635); test: Inhibition of CYP2D6; format: ADME
# Sequence of Cytochrome P450 2D6 (P10635 whole entry): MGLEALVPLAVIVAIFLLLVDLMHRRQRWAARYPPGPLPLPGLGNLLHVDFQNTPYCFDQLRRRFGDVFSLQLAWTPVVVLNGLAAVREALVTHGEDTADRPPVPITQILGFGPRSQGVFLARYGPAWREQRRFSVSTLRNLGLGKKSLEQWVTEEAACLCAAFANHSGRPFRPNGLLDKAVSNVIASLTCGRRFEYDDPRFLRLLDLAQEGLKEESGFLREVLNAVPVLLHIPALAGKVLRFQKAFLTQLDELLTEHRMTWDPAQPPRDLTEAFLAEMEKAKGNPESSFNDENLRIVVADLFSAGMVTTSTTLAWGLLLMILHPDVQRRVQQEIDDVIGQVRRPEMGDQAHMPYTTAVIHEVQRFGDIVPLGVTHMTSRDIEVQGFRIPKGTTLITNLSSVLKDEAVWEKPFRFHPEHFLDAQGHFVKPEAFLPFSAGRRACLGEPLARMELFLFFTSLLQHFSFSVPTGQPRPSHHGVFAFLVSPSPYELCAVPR
# [23] = Volume of distribution at steady state in rat at 0.5 mg/kg, iv; format: ADME, organism-based; set-up: dose 0.5 mg/kg, route intravenous; settings: in vivo, read-out: Vdss; procedure, shortened: as §2
# [24] = target: T2, C-X-C chemokine receptor type 3 (Mus musculus, UniProt O88410); test: Receptor occupancy of CXCR3 in mouse whole blood assessed as inhibition of ITAC binding by fluorescence quenching based FACS analysis
# T2 sequence (O88410 whole entry): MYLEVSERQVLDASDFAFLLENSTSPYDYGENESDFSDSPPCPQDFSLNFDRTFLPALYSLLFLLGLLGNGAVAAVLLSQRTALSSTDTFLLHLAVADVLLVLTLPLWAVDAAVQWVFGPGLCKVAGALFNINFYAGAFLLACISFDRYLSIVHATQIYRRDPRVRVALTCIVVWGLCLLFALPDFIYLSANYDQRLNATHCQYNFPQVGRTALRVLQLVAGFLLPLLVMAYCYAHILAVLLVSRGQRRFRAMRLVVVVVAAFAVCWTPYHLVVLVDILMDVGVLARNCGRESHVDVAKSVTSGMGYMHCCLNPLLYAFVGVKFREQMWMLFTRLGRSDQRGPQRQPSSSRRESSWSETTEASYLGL
# [25] = Clearance in cynomolgus monkey at 0.5 mg/kg, iv; format: ADME, organism-based, Macaca fascicularis; set-up: dose 0.5 mg/kg, route intravenous; settings: in vivo; procedure, shortened: as §2
# [26] = Mean residence time in cynomolgus monkey at 0.5 mg/kg, iv; format: ADME, organism-based, Macaca fascicularis; set-up: dose 0.5 mg/kg, route intravenous; settings: in vivo; procedure, shortened: as §2
# Blood [27] = test: Drug level in C57BL/6 mouse blood at 10 mg/kg, sc after 1 hr; format: ADME, organism-based; set-up: dose 10 mg/kg, route subcutaneous; settings: in vivo; procedure, shortened: as §3
# [28] = Mean residence time in Beagle dog at 0.5 mg/kg, iv; format: ADME, organism-based, Canis lupus familiaris; set-up: dose 0.5 mg/kg, route intravenous; settings: in vivo; procedure, shortened: as §2
# Cytochrome P450 3A4 = Cytochrome P450 3A4 (Homo sapiens, UniProt P08684); test: Inhibition of CYP3A4; format: ADME
# Sequence of Cytochrome P450 3A4 (P08684 whole entry): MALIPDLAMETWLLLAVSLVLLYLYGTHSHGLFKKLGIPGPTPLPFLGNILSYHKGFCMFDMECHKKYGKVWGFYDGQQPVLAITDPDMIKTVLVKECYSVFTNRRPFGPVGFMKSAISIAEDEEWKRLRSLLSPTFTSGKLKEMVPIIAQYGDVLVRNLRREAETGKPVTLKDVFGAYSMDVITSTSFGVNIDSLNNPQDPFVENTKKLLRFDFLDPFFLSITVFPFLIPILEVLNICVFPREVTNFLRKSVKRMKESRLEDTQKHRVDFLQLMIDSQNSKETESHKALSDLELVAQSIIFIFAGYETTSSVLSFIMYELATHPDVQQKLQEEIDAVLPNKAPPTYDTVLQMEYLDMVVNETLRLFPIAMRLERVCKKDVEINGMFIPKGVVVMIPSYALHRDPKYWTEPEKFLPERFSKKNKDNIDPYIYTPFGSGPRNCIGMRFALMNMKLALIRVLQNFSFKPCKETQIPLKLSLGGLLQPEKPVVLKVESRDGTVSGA
# [29] = Volume of distribution at steady state in cynomolgus monkey at 0.5 mg/kg, iv; format: ADME, organism-based, Macaca fascicularis; set-up: dose 0.5 mg/kg, route intravenous; settings: in vivo, read-out: Vdss; procedure, shortened: as §2
# [30] = Half life in rat at 0.5 mg/kg, iv; format: ADME, organism-based; set-up: dose 0.5 mg/kg, route intravenous; settings: in vivo; procedure, shortened: as §2
# Rattus norvegicus [31] = test: Hepatic blood flow in rat at 0.5 mg/kg, iv; format: ADME, organism-based, Liver; set-up: dose 0.5 mg/kg, route intravenous; settings: in vivo; procedure, shortened: as §2
# [32] = Apparent oral bioavailability in mouse at 5 mg/kg; format: ADME, organism-based; settings: in vivo, read-out: Fapp
# [33] = Half life in cynomolgus monkey at 0.5 mg/kg, iv; format: ADME, organism-based, Macaca fascicularis; set-up: dose 0.5 mg/kg, route intravenous; settings: in vivo; procedure, shortened: as §2
# [34] = Fraction unbound in mouse plasma; format: ADME, cell-free
# [35] = Clearance in mouse at 1 mg/kg, iv; format: ADME, organism-based; set-up: dose 1 mg/kg, route intravenous; settings: in vivo; procedure, shortened: as §2
# [36] = Clearance in Beagle dog at 0.5 mg/kg, iv; format: ADME, organism-based, Canis lupus familiaris; set-up: dose 0.5 mg/kg, route intravenous; settings: in vivo; procedure, shortened: as §2
# Blood [37] = test: Drug level in C57BL/6 mouse blood at 3 mg/kg, sc after 1 hr; format: ADME, organism-based; set-up: dose 3 mg/kg, route subcutaneous; settings: in vivo; procedure, shortened: as §3
smiles,measurement,setting,value
C[C@H](c1nc2ccccn2c(=O)c1-c1ccc(C#N)cc1)N(CC1CCS(=O)(=O)CC1)C(=O)Cc1ccc(OC(F)(F)F)cc1,Activity,PBL [1],Toxic
same,IC50,[2],22 nM
same,Activity,PBL [3],Toxic
same,IC50,[4],6 nM
CCS(=O)(=O)CCN(C(=O)Cc1ccc(C(F)(F)F)c(F)c1)[C@H](C)c1nc2ncccc2c(=O)n1-c1ccc(F)cc1,Activity,PBL [1],Non-toxic
same,IC50,[2],58 nM
same,Activity,PBL [3],Non-toxic
same,IC50,[4],47 nM
same,Papp,[5],0.8 ×10⁻⁶ cm/s
CCS(=O)(=O)CCN(C(=O)Cc1ccc(F)c(C(F)(F)F)c1)[C@H](C)c1nc2ncccc2c(=O)n1-c1ccc(Cl)cc1,Activity,PBL [1],Non-toxic
same,IC50,[2],22 nM
same,Activity,PBL [3],Non-toxic
same,IC50,[4],6 nM
CCS(=O)(=O)CCN(C(=O)Cc1ccc(C(F)(F)F)c(F)c1)[C@H](C)c1nc2ncccc2c(=O)n1-c1ccc(Cl)cc1,Activity,PBL [1],Non-toxic
same,IC50,[2],21 nM
same,Activity,PBL [3],Non-toxic
same,IC50,[4],7 nM
C[C@H](c1nc2ncccc2c(=O)n1-c1ccc(Cl)cc1)N(CC1CCS(=O)(=O)CC1)C(=O)Cc1ccc(F)c(C(F)(F)F)c1,MRT,[6],3.9 h
same,fraction unbound,[7],0.015
same,QH,Mus musculus [8],3%
same,Activity,PBL [1],Non-toxic
same,Vd,[9],1.4 L/kg
same,EC,Mus musculus [10],1 mg/kg
same,QH,Canis familiaris,82%
same,QH,Cynomolgus monkey,3%
same,Vd,[11],0.48 L/kg
same,IC50,[12],9.8 nM
same,bioavailability,[13],> 100%
same,fraction unbound,[14],0.061
same,fraction unbound,[15],0.037
same,bioavailability,[16],44%
same,CL,Rattus norvegicus [17],8.17 mL/min/kg
same,bioavailability,[18],69%
same,half-life,[19],4 h
same,Drug uptake,Blood [20],1.3 µM
same,MRT,[21],3.5 h
same,half-life,[22],1 h
same,IC50,Cytochrome P450 2D6,> 10000 nM
same,Vd,[23],1.9 L/kg
same,IC50,[24],200 nM
same,IC50,[2],12 nM
same,clearance,[25],2 mL/min/kg
same,Activity,PBL [3],Non-toxic
same,MRT,[26],8.7 h
same,Drug uptake,Blood [27],5.6 mg/kg
same,MRT,[28],1.1 h
same,IC50,Cytochrome P450 3A4,> 10000 nM
same,IC50,[4],6 nM
same,Vd,[29],1.2 L/kg
same,half-life,[30],4 h
same,QH,Rattus norvegicus [31],3%
same,bioavailability,[32],45%
same,half-life,[33],9 h
same,fraction unbound,[34],0.007
same,clearance,[35],2.17 mL/min/kg
same,clearance,[36],25 mL/min/kg
same,Drug uptake,Blood [37],3.4 mg/kg
C[C@H](c1nc2ncccc2c(=O)n1-c1ccc(Cl)cc1)N(CC1CCS(=O)(=O)CC1)C(=O)Cc1ccc(C(F)(F)F)c(F)c1,Activity,PBL [1],Non-toxic
same,IC50,Cytochrome P450 2D6,> 10000 nM
same,IC50,[2],13 nM
same,Activity,PBL [3],Non-toxic
same,IC50,Cytochrome P450 3A4,> 10000 nM
